# “Also recorded” adds a separate entry of the source.
# What was measured:
# Aedes aegypti larvae = assay: Mosquito larvicidal assay; type: in vivo; settings: for LC90: (95% confidence limits); for LC50: Aedes aegypti
# Summary of the method: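 Larvae came from later generations of a wild-derived Ae. aegypti colony kept at 25 ± 2 °C, 65–75% RH and 12:12 h light/dark. Twenty larvae per 150 mL of test solution were exposed at 100 down to 1.5625 μg/mL (twofold steps plus 75), with DMSO as vehicle. Controls were permethrin and DMSO (1 mL/150 mL). Mortality was scored at 24–96 h over four independent experiments.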
# M. separata = settings: at 5 μg/mL concentration; cited from earlier work
# [1] = target: electric eel (Electrophorus electricus) AChE (Electrophorus electricus, UniProt O42275); assay: Acetylcholinesterase; type: biochemical; settings: for inhibition at 4 µg/mL / inhibition at 20 µg/mL / inhibition at 100 µg/mL / inhibition at 250 µg/mL: read-out: AChE inhibitory activity
# Summary of the method: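 Electric eel AChE (0.25 IU/mL) was mixed with pH 8 phosphate buffer and test compound solution (500, 100, 20 or 4 μg/mL, diluted in water from DMSO stock) and held 15 min at 25 °C. DTNB (2.5 mM) and acetylthiocholine iodide (2.5 mM) were added, followed by 10 min more at 25 °C. Absorbance was read at 405 nm. Galantamine was the positive control, run in triplicate plates.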
# Plutella xylostella = settings: at 500 μg/mL; cited from earlier work
# Anopheles arabiensis = settings: compared with temephos; cited from earlier work
# [2] = Solubility of compounds for larvicidal testing; type: physicochemical; settings: larvicidal test, compounds dissolved in DMSO
# Chain of electric eel (Electrophorus electricus) AChE (O42275 24-633): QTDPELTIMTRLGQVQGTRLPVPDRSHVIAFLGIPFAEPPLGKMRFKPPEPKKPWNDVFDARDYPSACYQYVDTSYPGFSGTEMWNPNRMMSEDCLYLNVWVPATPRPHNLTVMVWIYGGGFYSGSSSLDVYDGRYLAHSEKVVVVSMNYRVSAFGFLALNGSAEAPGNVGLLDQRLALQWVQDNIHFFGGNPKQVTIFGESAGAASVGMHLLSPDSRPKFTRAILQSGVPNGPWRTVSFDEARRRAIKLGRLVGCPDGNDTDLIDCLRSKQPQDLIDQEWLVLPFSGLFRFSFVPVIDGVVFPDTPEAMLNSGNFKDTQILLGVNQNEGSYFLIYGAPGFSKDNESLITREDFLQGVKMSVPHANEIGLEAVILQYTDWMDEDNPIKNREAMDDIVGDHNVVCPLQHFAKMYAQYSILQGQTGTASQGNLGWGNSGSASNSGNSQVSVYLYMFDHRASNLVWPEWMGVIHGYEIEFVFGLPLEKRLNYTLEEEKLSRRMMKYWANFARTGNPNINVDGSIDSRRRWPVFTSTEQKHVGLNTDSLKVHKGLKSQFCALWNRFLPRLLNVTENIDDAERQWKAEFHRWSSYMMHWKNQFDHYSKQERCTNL
SMILES,LC50 (Aedes aegypti larvae; 96 h),LC90 (Aedes aegypti larvae; 24 h exposure),LC90 (Aedes aegypti larvae; 48 h exposure),LC90 (Aedes aegypti larvae; 72 h exposure),LC50 (Aedes aegypti larvae; 24 h),LC50 (Aedes aegypti larvae; 48 h),LC50 (Aedes aegypti larvae; 72 h),IC50 [1],inhibition at 4 µg/mL [1],inhibition at 20 µg/mL [1],inhibition at 100 µg/mL [1],inhibition at 250 µg/mL [1],other results
"Cc1nc2ccccc2c(=O)n1CC(=O)Nc1ccccc1 [4h, 2-(2-Methyl-4-oxoquinazolin-3(4H)-yl)-N-phenylacetamide]",> 50 µg/mL,,,,,,,,,,,,LC90 (Aedes aegypti larvae; 96 h exposure): >50 (96 h) μg/mL; larvicidal activity (in words) (Aedes aegypti larvae; compared with the other compounds): less activity
"Cc1cc(Cl)cc2c1NC(c1cc(Br)nn1-c1ncccc1Cl)N(C)C2=O (centres unmarked) [2-(3-bromo-1-(3-chloropyridine-)-2-yl)-1H-pyrazol-5-yl-6-chloro-3,8-dimethyl-2,3-dihydroquinazolin-4(1H)-one]",,,,,,,,,,,,,mortality (M. separata): 80%
"Cc1ccc(NC(=O)Cn2c(C)nc3ccccc3c2=O)cc1 [4f, 2-(2-Methyl-4-oxoquinazolin-3(4H)-yl)-N-(p-tolyl)acetamide]",,14.67 (13.22–16.69) μg/mL,14.33 (12.51–17.09) μg/mL,11.29 (9.56–14.17) μg/mL,8.67 µg/mL,5.92 µg/mL,2.08 µg/mL,186 µM,17.6%,34.2%,62.8%,98.9%,
"Clc1cc(Cl)c2ncnc(SCc3ccc(Cl)nc3)c2c1 [6,8-dichloro-4-(((6-chloropyridine-3-yl)methyl)thio)quinazoline]",,,,,,,,,,,,,mortality rate (Plutella xylostella): 85%
"Cc1nc2ccccc2c(=O)n1CC(=O)Nc1ccccc1Cl [4d, N-(2-Chlorophenyl)-2-(2-methyl-4-oxoquinazolin-3(4H)-yl)acetamide]",,,,,52.4 µg/mL,22.7 µg/mL,4.2 µg/mL,462 µM,7.58%,19.2%,36.5%,70.3%,
"Cc1nc2ccccc2c(=O)n1CC(=O)Nc1cccc(Cl)c1 [4c, N-(3-Chlorophenyl)-2-(2-methyl-4-oxoquinazolin-3(4H)-yl)acetamide]",1.8 µg/mL,,,,15.1 µg/mL,10.1 µg/mL,4.42 µg/mL,231 µM,15.4%,29.3%,56.5%,97.8%,
"Cc1nc2ccccc2c(=O)n1CC(=O)Nc1ccc(Cl)cc1 [4b, N-(4-Chlorophenyl)-2-(2-methyl-4-oxoquinazolin-3(4H)-yl)acetamide]",,31.11 (26.90–37.20) μg/mL,7.610 (6.607–9.160) μg/mL,6.945 (6.055–8.327) μg/mL,12.7 µg/mL,3.64 µg/mL,3.48 µg/mL,500 µM,18.1%,26.6%,34.7%,72.9%,
"COc1ccc(NC(=O)Cn2c(C)nc3ccccc3c2=O)cc1 [4e, N-(4-Methoxyphenyl)-2-(2-methyl-4-oxoquinazolin-3(4H)-yl)acetamide]",1.28 µg/mL,25.81 (21.16–33.50) μg/mL,16.26 (12.95–22.06) μg/mL,12.27 (9.67–17.09) μg/mL,9.25 µg/mL,4.27 µg/mL,2.76 µg/mL,,,,,,LC90 (Aedes aegypti larvae; 96 h exposure): 7.414 (5.780–10.598) μg/mL
"CC1(C)C(C=C(Cl)Cl)C1C(=O)OCc1cccc(Oc2ccccc2)c1 (centres unmarked) [permethrin, reference compound]",,0.00246 (0.00192–0.00344) μg/mL,,,0.000643 µg/mL,,,,,,,,
"COC(=O)C1=C(C)Nc2nc3ccc(I)cc3c(=O)n2C1c1ccc(Cl)cc1 (centres unmarked) [methyl 4-(4-chlorophenyl)-8-iodo-2-methyl-6-oxo-1,6-dihydro-4H-pyrimido[2,1-b]quinazoline-3-carboxylate]",,,,,,,,,,,,,larvicidal activity (in words) (Anopheles arabiensis): significantly stronger than temephos
"Cc1ccccc1NC(=O)Cn1c(C)nc2ccccc2c1=O [4g, 2-(2-Methyl-4-oxoquinazolin-3(4H)-yl)-N-(o-tolyl)acetamide]",,,,,,,,488 µM,-1.33%,13.4%,34.6%,73.1%,solubility [2]: insoluble; also recorded: not soluble
"Cc1nc2ccccc2c(=O)n1CC(=O)Nc1ccc(Br)cc1 [4a, N-(4-Bromophenyl)-2-(2-methyl-4-oxoquinazolin-3(4H)-yl)acetamide]",1.49 µg/mL,8.528 (7.729–9.730) μg/mL,6.396 (5.755–7.334) μg/mL,5.273 (4.620–6.340) μg/mL,5.82 µg/mL,3.66 µg/mL,2.26 µg/mL,714 µM,3.75%,14%,28.6%,48.5%,LC90 (Aedes aegypti larvae; 96 h exposure): 4.470 (3.864–5.530) μg/mL
"Cc1nc2ccccc2c(=O)n1CC(=O)Nc1ccc([N+](=O)[O-])cc1 [4i, 2-(2-Methyl-4-oxoquinazolin-3(4H)-yl)-N-(4-nitrophenyl)acetamide]",,,,,,,,454 µM,2.5%,6.08%,35.5%,75.6%,solubility [2]: insoluble; also recorded: not soluble

# From article PMC10357533 (ACS Omega, 2023)
